Laboratory results reported in ChEMBL document CHEMBL4480455, “Anti-inflammatory Property of Imperatorin on Alveolar Macrophages and Inflammatory Lung Injury” (J Nat Prod, 2019).
Active and inactive are the calls of the source. The calls are words filed in the database; no cut-off is given here.

Tests used:
[1] = biological target: Transcription factor p65 (Mus musculus) (UniProt Q04207); assay: Inhibition of zymosan-induced NFkappaB p65 nuclear translocation in mouse MHS cells at 15 ug/ml by DAPI staining based immunofluorescence microscopic analysis; type: cell-based
Summary of the method: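 MH-S cells on coverslips pretreated, then given zymosan 10 μg/mL for 3 h. Fixed in 4% paraformaldehyde, permeabilized with 1% Triton X-100, blocked with 4% skim milk. Anti-p65 at 4 °C overnight, FITC secondary 1 h, DAPI nuclear counterstain. Fluorescence microscopy; at least three experiments.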

Mus musculus [2] = organism: Mus musculus; assay: Antiinflammatory activity in mouse MHS cells assessed as reduction in zymosan-induced iNOS mRNA expression preincubated for 30 mins followed by zymosan challenge and measured after 6 to 24 hrs by TRIzol reagent based qRT-PCR analysis; type: functional, cell-based
Summary of the method: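 MH-S alveolar macrophages grown in RPMI 1640 with 10% FBS at 37 °C and 5% CO2. Cells pretreated for 30 min, then given zymosan 10 μg/mL for 6 h. mRNA measured by SYBR Green real-time PCR (95 °C 10 min; 42 cycles of 95 °C 10 s, 60 °C 60 s) with actin as reference. Normalized to control; mean ± SD, n≥3.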

[3] = Antiinflammatory activity in mouse MHS cells assessed as reduction in zymosan-induced iNOS protein expression at 1.5 ug/ml preincubated for 30 mins followed by zymosan challenge and measured after 6 to 24 hrs by Western blotting analysis relative to control (reference value: 2.93 +/- 0.84); type: functional
[4] = biological target: Tyrosine-protein kinase JAK1 (Mus musculus) (UniProt P52332); assay: Effect on JAK1 phosphorylation in mouse MHS cells assessed as phosphorylated JAK1 level at 15 ug/ml by Western blot analysis relative to tubulin (reference value: 1); type: cell-based
Mus musculus [5] = assay: Antiinflammatory activity in zymosan induced C57BL/6 mouse model of lung injury assessed as reduction in total protein level in BALF at 4 mg/kg, ip pretreated for 3 days followed by zymosan challenge and measured after 24 hrs; type: functional, organism-based
Summary of the method: (§1)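 Male C57BL/6 mice, 25–30 g. Dosed i.p. daily for 3 days, then zymosan 4 mg/kg in 40 μL saline given by intratracheal instillation. After 24 h, BALF collected with five 0.2 mL PBS washes and centrifuged. Supernatant assayed for PGE2 and total protein. Cells counted by hemocytometer, and ≥300 cells on stained smears scored for differential counts. Left lung weighed, dried at 48 °C for 48 h, reweighed for wet/dry ratio.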

Mus musculus [6] = assay: Antiinflammatory activity in zymosan induced C57BL/6 mouse model of lung injury assessed as reduction in subepithelial collagen deposition/fibrosis at 4 mg/kg, ip pretreated for 3 days followed by zymosan challenge and measured after 24 hrs by Masson's trichrome staining based microscopic analysis; type: functional, organism-based
Summary of the method: (§2)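 Male C57BL/6 mice dosed i.p. for 3 days, then given zymosan (4 mg/kg, i.t.) or saline. Lungs harvested 24 h later. Right lung fixed in 10% formalin, embedded in paraffin, cut into 5 μm sections, stained with H&E or Masson's trichrome and examined by microscopy. Collagen also measured by hydroxyproline assay on lung lysates. Mean ± SD, n≥4.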

[7] = biological target: Signal transducer and activator of transcription 3 (Mus musculus) (UniProt P42227); assay: Inhibition of zymosan-induced STAT3 phosphorylation in mouse MHS cells assessed as phosphorylated STAT3 level at 1.5 ug/ml by Western blot analysis relative to tubulin (reference value: 2.1); type: cell-based
Summary of the method: (§3)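 MH-S cells pretreated, then stimulated with zymosan 10 μg/mL. Phospho-JAK1 (Y1022/1023), phospho-STAT3 (Y705) and phospho-IKKα/β detected by Western blot against total protein and tubulin. Zymosan time course 1–30 min for JAK1/STAT3 and 1–60 min for IKK. Normalized to control; mean ± SD, n≥3.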

Mus musculus [8] = assay: Effect on morphological changes in lungs of C57BL/6 mouse at 4 mg/kg, ip administered for 3 days by H and E staining based microscopic analysis; type: ADME, organism-based; settings: in vivo, 72 h; summary of the method: as §2
[9] = Effect on nitrite level in mouse MHS cells at 1.5 to 15 ug/ml after 30 mins by Griess assay; type: ADME, cell-based; settings: 0.5 h
Mus musculus [10] = assay: Antiinflammatory activity in zymosan induced C57BL/6 mouse model of lung injury assessed as reduction in hypertrophic smooth muscle cells at 4 mg/kg, ip pretreated for 3 days followed by zymosan challenge and measured after 24 hrs by H and E staining based microscopic analysis; type: functional, organism-based; summary of the method: as §2
[11] = Cytotoxicity against zymosan-induced mouse MHS cells assessed as effect on cell viability at 1.5 to 15 ug/ml preincubated for 30 mins followed by zymosan challenge and measured after 6 to 24 hrs by sulforhodamine B assay; type: cell-based
Summary of the method: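 MH-S cells exposed to test agent and zymosan (10 μg/mL). Viability by sulforhodamine B: fixed in 10% trichloroacetic acid, stained 30 min with 0.4% (w/v) SRB, dissolved in 10 mM Tris, read at OD 515 nm. Mean ± SD, n≥3.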

[12] = Antiinflammatory activity in mouse MHS cells assessed as reduction in zymosan-induced COX2 protein expression at 1.5 ug/ml preincubated for 30 mins followed by zymosan challenge and measured after 6 to 24 hrs by Western blotting analysis relative to control (reference value: 2.2 +/- 1.8); type: functional
[13] = Antiinflammatory activity in mouse MHS cells assessed as reduction in zymosan-induced iNOS protein expression at 15 ug/ml preincubated for 30 mins followed by zymosan challenge and measured after 6 to 24 hrs by Western blotting analysis relative to control (reference value: 2.93 +/- 0.84); type: functional
Mus musculus [14] = assay: Antiinflammatory activity in zymosan induced C57BL/6 mouse model of lung injury assessed as reduction in immune cell infiltration at 4 mg/kg, ip pretreated for 3 days followed by zymosan challenge and measured after 24 hrs by H and E staining based microscopic analysis; type: functional, organism-based; summary of the method: as §2
Mus musculus [15] = organism: Mus musculus; assay: Antiinflammatory activity in mouse MHS cells assessed as reduction in zymosan-induced TNFalpha protein expression at 1.5 to 15 ug/ml preincubated for 30 mins followed by zymosan challenge and measured after 6 to 24 hrs; type: functional, cell-based
Summary of the method: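 MH-S cells pretreated for 30 min, then given zymosan 10 μg/mL for 24 h. IL-6 and TNFα protein in culture supernatant assessed by cytokine array. Values normalized to control; mean ± SD, n≥3.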

[16] = biological target: Tyrosine-protein kinase JAK1 (Mus musculus) (UniProt P52332); assay: Inhibition of zymosan-induced JAK1 phosphorylation in mouse MHS cells preincubated for 30 mins followed by zymosan challenge and measured after 6 to 24 hrs by Western blot analysis; type: cell-based
[17] = biological target: Signal transducer and activator of transcription 3 (Mus musculus) (UniProt P42227); assay: Effect on STAT3 phosphorylation in mouse MHS cells assessed as phosphorylated STAT3 level at 15 ug/ml by Western blot analysis relative to tubulin (reference value: 1); type: cell-based
[18] = Effect on PGE2 level in mouse MHS cells at 1.5 to 15 ug/ml after 30 mins; settings: 0.5 h
Mus musculus [19] = assay: Antiinflammatory activity in zymosan induced C57BL/6 mouse model of lung injury assessed as reduction in wet to dry lung edema ratio at 4 mg/kg, ip pretreated for 3 days followed by zymosan challenge and measured after 24 hrs; type: functional, organism-based; summary of the method: as §1
Mus musculus [20] = organism: Mus musculus; assay: Antiinflammatory activity in mouse MHS cells assessed as reduction in zymosan-induced nitrite production at 1.5 to 15 ug/ml preincubated for 30 mins followed by zymosan challenge and measured after 6 to 24 hrs by Griess assay; type: functional, cell-based
Summary of the method: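 MH-S cells pretreated for 30 min, then given zymosan 10 μg/mL for 24 h. Supernatant nitrite reacted with equal volumes of 0.1% NED and 1% sulfanilamide in 5% phosphoric acid, 10 min in the dark. Absorbance read at 520 nm. Mean ± SD, n≥3.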

[21] = biological target: I-kappa-B kinase (Mus musculus) (UniProt Q60680+O88351+O88522); assay: Inhibition of zymosan-induced IKK phosphorylation in mouse MHS cells assessed as phosphorylated IKK level at 1.5 ug/ml by Western blot analysis relative to tubulin (reference value: 1.8); type: cell-based; summary of the method: as §3

Chain of Tyrosine-protein kinase JAK1 (Mus musculus) (P52332 whole entry): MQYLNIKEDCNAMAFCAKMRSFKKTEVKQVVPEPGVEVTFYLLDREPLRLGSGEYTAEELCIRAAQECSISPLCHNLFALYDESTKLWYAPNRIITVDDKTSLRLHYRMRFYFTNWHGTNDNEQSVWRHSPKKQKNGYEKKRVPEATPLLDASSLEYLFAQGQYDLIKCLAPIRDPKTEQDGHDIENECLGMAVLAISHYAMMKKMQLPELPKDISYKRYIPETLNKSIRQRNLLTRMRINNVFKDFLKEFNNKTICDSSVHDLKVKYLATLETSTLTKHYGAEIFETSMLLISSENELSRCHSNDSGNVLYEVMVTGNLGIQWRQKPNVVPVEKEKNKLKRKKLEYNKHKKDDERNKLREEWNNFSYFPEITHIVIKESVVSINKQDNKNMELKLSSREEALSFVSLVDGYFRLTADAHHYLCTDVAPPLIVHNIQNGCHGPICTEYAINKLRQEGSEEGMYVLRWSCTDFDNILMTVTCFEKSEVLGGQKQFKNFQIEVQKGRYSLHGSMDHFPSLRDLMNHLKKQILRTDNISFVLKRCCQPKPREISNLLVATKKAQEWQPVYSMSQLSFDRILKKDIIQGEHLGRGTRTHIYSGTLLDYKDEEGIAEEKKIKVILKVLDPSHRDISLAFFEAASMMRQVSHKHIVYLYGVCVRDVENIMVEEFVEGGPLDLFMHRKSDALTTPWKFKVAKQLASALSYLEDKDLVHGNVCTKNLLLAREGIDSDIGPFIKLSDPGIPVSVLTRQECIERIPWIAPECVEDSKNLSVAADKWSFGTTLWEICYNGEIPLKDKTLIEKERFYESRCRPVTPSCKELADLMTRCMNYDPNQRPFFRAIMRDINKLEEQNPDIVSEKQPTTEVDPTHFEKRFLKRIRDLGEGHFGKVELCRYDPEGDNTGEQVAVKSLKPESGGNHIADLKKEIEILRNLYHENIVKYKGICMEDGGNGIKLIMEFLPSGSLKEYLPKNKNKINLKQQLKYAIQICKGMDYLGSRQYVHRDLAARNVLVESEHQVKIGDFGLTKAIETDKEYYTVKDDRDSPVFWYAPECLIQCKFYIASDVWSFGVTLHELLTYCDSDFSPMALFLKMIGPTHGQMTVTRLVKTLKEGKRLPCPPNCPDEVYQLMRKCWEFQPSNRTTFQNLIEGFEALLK
Chain of Signal transducer and activator of transcription 3 (Mus musculus) (P42227 whole entry): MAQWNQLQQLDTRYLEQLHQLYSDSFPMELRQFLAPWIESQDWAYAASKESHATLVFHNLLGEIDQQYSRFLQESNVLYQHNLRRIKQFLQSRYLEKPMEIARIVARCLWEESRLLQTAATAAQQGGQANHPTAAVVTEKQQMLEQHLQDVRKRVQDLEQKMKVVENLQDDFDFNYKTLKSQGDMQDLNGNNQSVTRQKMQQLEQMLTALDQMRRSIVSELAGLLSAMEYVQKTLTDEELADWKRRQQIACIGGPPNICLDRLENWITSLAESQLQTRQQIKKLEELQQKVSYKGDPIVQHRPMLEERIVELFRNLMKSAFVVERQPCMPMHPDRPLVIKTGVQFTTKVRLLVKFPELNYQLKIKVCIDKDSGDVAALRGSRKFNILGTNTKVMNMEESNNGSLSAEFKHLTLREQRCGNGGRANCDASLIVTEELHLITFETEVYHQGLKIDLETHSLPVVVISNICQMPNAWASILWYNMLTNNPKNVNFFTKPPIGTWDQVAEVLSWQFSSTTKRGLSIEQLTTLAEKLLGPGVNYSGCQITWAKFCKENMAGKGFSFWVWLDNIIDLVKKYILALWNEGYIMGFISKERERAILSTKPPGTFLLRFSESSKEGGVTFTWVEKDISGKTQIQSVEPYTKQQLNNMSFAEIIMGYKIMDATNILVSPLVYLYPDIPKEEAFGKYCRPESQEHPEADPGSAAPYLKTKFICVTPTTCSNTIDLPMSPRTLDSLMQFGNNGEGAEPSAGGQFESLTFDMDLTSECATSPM
Chain of Transcription factor p65 (Mus musculus) (Q04207 whole entry): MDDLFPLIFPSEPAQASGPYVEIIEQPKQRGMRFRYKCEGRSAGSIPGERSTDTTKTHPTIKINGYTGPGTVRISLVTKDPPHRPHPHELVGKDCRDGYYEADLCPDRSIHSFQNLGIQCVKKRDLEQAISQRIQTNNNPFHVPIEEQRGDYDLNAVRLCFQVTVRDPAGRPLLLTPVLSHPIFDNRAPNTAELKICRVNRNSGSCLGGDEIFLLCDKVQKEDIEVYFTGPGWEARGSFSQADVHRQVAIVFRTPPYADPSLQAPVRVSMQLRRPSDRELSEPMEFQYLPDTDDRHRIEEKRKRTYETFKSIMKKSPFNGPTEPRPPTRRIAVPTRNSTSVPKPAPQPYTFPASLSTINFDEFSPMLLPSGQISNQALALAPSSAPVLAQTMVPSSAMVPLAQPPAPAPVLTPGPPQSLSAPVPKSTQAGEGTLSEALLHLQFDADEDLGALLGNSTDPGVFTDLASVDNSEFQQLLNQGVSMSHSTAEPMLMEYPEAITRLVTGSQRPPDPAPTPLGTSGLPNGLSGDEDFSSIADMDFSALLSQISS

Q: For `CC(C)=CCOc1c2occc2cc2ccc(=O)oc12` [PENTOSALEN], which inhibition [1] is on record?
A: Its inhibition is “Active”.

Q: And the Activity (Mus musculus [2])?
A: The Activity was “Dose-dependent effect”.

Q: And the “fold change (FC)” value [3]?
A: The value was 2.5.

Q: And the fold change (FC) [4]?
A: Its fold change (FC) is 1.2.

Q: And the Activity (Mus musculus [5])?
A: The Activity was “Active”.

Q: What about the Activity (Mus musculus [6]) of the same compound?
A: The Activity was “Active”.

Q: And the fold change (FC) [7]?
A: The fold change (FC) was 1.8.

Q: And the Activity (Mus musculus [8])?
A: The Activity was “Non-Toxic”.

Q: What about the Activity [9] of the same compound?
A: The Activity was “Non-Toxic”.

Q: And the Activity (Mus musculus [10])?
A: The Activity was “Active”.

Q: And the Activity [11]?
A: The Activity was “Non-Toxic”.

Q: And the “fold change (FC)” value [12]?
A: The value was 2.2.

Q: What about the “fold change (FC)” value [13] of the same compound?
A: The value was 1.5.

Q: What about the Activity (Mus musculus [14]) of the same compound?
A: Its Activity is “Active”.

Q: And the Activity (Mus musculus [15])?
A: Its Activity is “Active”.

Q: What about the inhibition [16] of the same compound?
A: The inhibition was “Dose-dependent effect”.

Q: And the fold change (FC) [17]?
A: Its fold change (FC) is 1.2.

Q: And the Activity [18]?
A: Its Activity is “Non-Toxic”.

Q: And the Activity (Mus musculus [19])?
A: The Activity was “Active”.

Q: And the Activity (Mus musculus [20])?
A: The Activity was “Active”.

Q: What about the fold change (FC) [21] of the same compound?
A: The fold change (FC) was 1.2.
